According to publication PMC12892081 (Acta Pharmaceutica Sinica. B, 2025):
Where a SMILES comes first, the peptide text is derived from it. Bridges are numbered along the chain shown (N, C = ends). The star is where a group is joined. 5FAM = O=C1OC2(c3ccc(O)cc3Oc3cc(O)ccc32)c2ccc(C(=O)*)cc21

Tests used:
[1] = In vitro skin penetration across excised rat skin; assay type: in vitro ADME, SD rats; conditions: for skin permeability compared to the other CPPs: FAM-CPP conjugates, excised rat back skin, P < 0.01
Summary of the method: (§1)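 Valia-Chien diffusion cells at 37 ± 0.5 °C, stirred at 250 rpm, with excised rat back skin or Berkshire pig skin. Donor held 50 μmol/L N-terminally FAM-labelled peptide or free FAM in 0.9% NaCl with 0.5% (v/v) DMSO. Receiver sampled at 0–5 h and replaced with fresh saline; fluorescence read at 492 nm. Cumulative amount and Papp derived; at least 4 replicates.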

[2] = In vitro skin penetration across excised pig skin; assay type: in vitro ADME, Berkshire pig; conditions: FAM-peptide conjugate vs free FAM, donor 50 μmol/L
Summary of the method: as §1

B16F10 cells = experiment: Calcein-AM/PI double staining of B16F10 cells; assay type: cell-based; conditions: 15 μmol/L, 48 h, vs control group
Summary of the method: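 B16F10 cells exposed 48 h to 15 μmol/L agents, then stained with a Calcein-AM/PI double staining kit (calcein marks live cells green, PI marks dead cells red). Imaged by inverted fluorescence microscopy.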

[3] = tested on: human keratinocyte cells (HeKa cells); experiment: HeKa cell viability; assay type: cell-based; conditions: 50 μmol/L FAM-CPP conjugate, exposure 72 h, CCK-8, n = 3
Summary of the method: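 HeKa cells exposed to 50 μmol/L FAM or FAM–peptide conjugate for 48 and 72 h. Viability read with CCK-8; n = 3.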

SMILES: CC[C@H](C)[C@H](NC(=O)[C@H](CCC(N)=O)NC(=O)[C@H](CCCNC(=N)N)NC(=O)c1ccc2c(c1)C(=O)OC21c2ccc(O)cc2Oc2cc(O)ccc21)C(=O)N[C@@H](CCCCN)C(=O)N[C@@H](Cc1c[nH]c2ccccc12)C(=O)N[C@@H](Cc1c[nH]c2ccccc12)C(=O)N[C@@H](Cc1ccccc1)C(=O)N[C@@H](Cc1c[nH]c2ccccc12)C(=O)N[C@@H](Cc1c[nH]c2ccccc12)C(=O)N[C@@H](CCCNC(=N)N)C(=O)N[C@@H](CCCNC(=N)N)C(=O)N[C@@H](CCSC)C(=O)N[C@@H](CCCCN)C(=O)N[C@@H](Cc1c[nH]c2ccccc12)C(=O)N[C@@H](CCCCN)C(=O)N[C@@H](CCCCN)C(=O)O [FAM-589WP] (5FAM-RQIKWWFWWRRMKWKK-OH)
- increase in Papp compared to free FAM, rat skin ([1]; FAM-peptide conjugate vs free FAM, excised rat skin, donor 50 μmol/L): 72 fold
- increase in Papp compared to free FAM, pig skin [2]: 60 fold

SMILES: O=c1[nH]c(=O)n([C@H]2C[C@H](O)[C@@H](CO)O2)cc1F [FUdR, 5-fluoro-2ʹ-deoxyuridine]
- live cell density / dead cells by Calcein-PI staining (B16F10 cells): notable decrease in live cell density

SMILES: CC[C@H](C)[C@H](NC(=O)[C@H](CCCCN)NC(=O)[C@@H](NC(=O)[C@H](CCC(N)=O)NC(=O)[C@H](CCCNC(=N)N)NC(=O)c1ccc2c(c1)C(=O)OC21c2ccc(O)cc2Oc2cc(O)ccc21)[C@@H](C)CC)C(=O)N[C@@H](Cc1c[nH]c2ccccc12)C(=O)N[C@@H](Cc1ccccc1)C(=O)N[C@@H](CCC(N)=O)C(=O)N[C@@H](CC(N)=O)C(=O)N[C@@H](CCCNC(=N)N)C(=O)N[C@@H](CCCNC(=N)N)C(=O)N[C@@H](CCSC)C(=O)N[C@@H](CCCCN)C(=O)N[C@@H](Cc1c[nH]c2ccccc12)C(=O)N[C@@H](CCCCN)C(=O)N[C@@H](CCCCN)C(=O)O [Penetratin]
- skin permeability compared to the other CPPs ([1]; donor 50 μmol/L): significantly higher than the other CPPs
- cytotoxicity to HeKa cells [3]: did not display cytotoxicity

SMILES: C[C@H](NC(=O)c1ccc2c(c1)C(=O)OC21c2ccc(O)cc2Oc2cc(O)ccc21)C(=O)N[C@H]1CSSC[C@@H](C(=O)NCC(=O)O)NC(=O)[C@H](CCC(N)=O)NC(=O)[C@H](Cc2c[nH]cn2)NC(=O)[C@H](CCC(N)=O)NC(=O)[C@H]([C@@H](C)O)NC(=O)[C@H](CO)NC(=O)CNC(=O)[C@H]([C@@H](C)O)NC1=O [SPACE] (5FAM-ACTGSTQHQCG-OH; disulfide 2-10)
- permeability relative to the optimized peptide 589WP ([1]; FAM conjugates, excised rat skin): about one-third the permeability of the optimized peptide 589WP
- permeability relative to wild-type penetratin ([1]; FAM conjugates, excised rat skin (Fig. 1)): about half the permeability of wild-type penetratin

SMILES: CC[C@H](C)[C@H](NC(=O)[C@H](CCCCN)NC(=O)[C@H](CCCCN)NC(=O)[C@H](C)NC(=O)[C@H](CC(C)C)NC(=O)[C@H](C)NC(=O)[C@H](C)NC(=O)[C@H](CC(C)C)NC(=O)[C@H](C)NC(=O)[C@H](CCCCN)NC(=O)[C@H](CC(C)C)NC(=O)[C@H](CC(N)=O)NC(=O)[C@@H](NC(=O)[C@H](CCCCN)NC(=O)CNC(=O)[C@H](CC(C)C)NC(=O)[C@H](CC(C)C)NC(=O)[C@H](Cc1ccc(O)cc1)NC(=O)CNC(=O)[C@H](C)NC(=O)[C@H](CO)NC(=O)[C@H](CC(N)=O)NC(=O)[C@H](CC(C)C)NC(=O)[C@@H](NC(=O)[C@H](Cc1c[nH]c2ccccc12)NC(=O)CNC(=O)c1ccc2c(c1)C(=O)OC21c2ccc(O)cc2Oc2cc(O)ccc21)[C@@H](C)O)[C@@H](C)CC)C(=O)N[C@@H](CC(C)C)C(=O)O [Transportan]
- skin permeability compared to the other CPPs ([1]; donor 50 μmol/L): significantly higher than the other CPPs
